# Several values for one entry are separate records, joined by “and”; a condition that tells them apart may be missing. Equal values may be shown once. Activity calls are given as the source filed them.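 Rule for the calls: active = any dose giving under 70% viability, per first replicate; inactive = the rest.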
# How the values were obtained:
# [1] = test system: HEp-2 viability, ATP luminescence; assay: viability loss in HEp-2 cells – cell-based, synthesized compounds, set 8, cytotoxicity control for RSV inhibitor project, SAR follow-up (AID 504818)
# How it was run: (§1)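 material = HEp-2 cells without virus | amount = 10,595 HEp-2 cells per well | compound dosing = eight 1:2 steps, 0.39–50 µM, 0.5% DMSO | incubation = 6 d compound exposure, 37 °C | detection = ATP luminescence (CellTiter-Glo) | read-out basis = % viability and CC50 (0–100 bounded fit) | control set = cell-only wells as 100% reference | replication = triplicate wells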
# [2] = as above; settings: HEp-2 viability, ATP luminescence; at 50 µM (top of the series)
# How it was run: as §1
SMILES,CC50 [1],viability [2]
Cc1ccc(C(F)(F)F)cc1NC(=O)[C@@H]1CCCN1S(=O)(=O)c1cccc2cccnc12,3.7 µM,
Cc1ccc(NC(=O)C(C)NS(=O)(=O)c2cccc3cccnc23)c(C)c1 (stereo unspecified),,77.7% (inactive)
Cc1ccc(NC(=O)[C@H]2CCCN2S(=O)(=O)c2cccc3cccnc23)c(C)c1,40.9 µM,
Cc1ccc(NC(=O)C2CCCN2S(=O)(=O)c2cccc3cccnc23)c(C)c1 (stereo unspecified),33.4 µM,
Cc1ccc(NC(=O)[C@@H]2CCCN2S(=O)(=O)c2cccc3cccnc23)c(C)c1,33 µM,
Cc1cc(C)cc(NC(=O)[C@@H]2CCCN2S(=O)(=O)c2cccc3cccnc23)c1,32.2 µM,
Cc1ccc(Cn2c(=O)n(Cc3ccc(C(=O)NC(C)(C)C)cc3)c(=O)c3ccccc32)cc1,10.2 µM,
Cc1ccc(C)c(NC(=O)[C@@H]2CCCN2S(=O)(=O)c2cccc3cccnc23)c1,36.2 µM and 32.9 µM,
Cc1ccc(F)cc1NC(=O)[C@@H]1CCCN1S(=O)(=O)c1cccc2cccnc12,22.5 µM,
Cc1ccc(C(C)(C)C)cc1NC(=O)[C@@H]1CCCN1S(=O)(=O)c1cccc2cccnc12,6.2 µM,
COCCCNC(=O)c1ccc(Cn2c(=O)c3ccccc3n(C)c2=O)cc1,15 µM,
COCCCNC(=O)c1ccc(Cn2c(=O)c3ccccc3n(Cc3cc(C)on3)c2=O)cc1,7 µM,
CC(C)c1ccccc1NC(=O)[C@@H]1CCCN1S(=O)(=O)c1cccc2cccnc12,30.1 µM,
O=C(Nc1ccccc1)[C@@H]1CCCN1S(=O)(=O)c1cccc2cccnc12,38.4 µM,
COc1ccc(C)cc1NC(=O)[C@@H]1CCCN1S(=O)(=O)c1cccc2cccnc12,,82% (inactive)
Cc1ncccc1NC(=O)[C@@H]1CCCN1S(=O)(=O)c1cccc2cccnc12,,72.6% (inactive)
Cc1ccc(Cl)c(NC(=O)[C@@H]2CCCN2S(=O)(=O)c2cccc3cccnc23)c1,13.6 µM,
Cc1ccc(NC(=O)[C@@H]2CCCN2S(=O)(=O)c2cccc3cccnc23)cc1,33.1 µM,
CCCn1c(=O)n(Cc2ccc(C(=O)NCCCOC)cc2)c(=O)c2ccccc21,22.8 µM,
Cc1ccc(Cl)cc1NC(=O)[C@@H]1CCCN1S(=O)(=O)c1cccc2cccnc12,9.25 µM,
Cc1ccc(C(C)C)cc1NC(=O)[C@@H]1CCCN1S(=O)(=O)c1cccc2cccnc12,10.6 µM,
Cc1ccc(NC(=O)C2CCCN2S(=O)(=O)c2cccc3ccccc23)c(C)c1 (stereo unspecified),18.4 µM,
Cc1ccc(NC(=O)C2CCCN2S(C)(=O)=O)c(C)c1 (stereo unspecified),,96.3% (inactive)
Cc1cccc(NC(=O)[C@@H]2CCCN2S(=O)(=O)c2cccc3cccnc23)c1,20.8 µM,
Cc1cccc(NC(=O)[C@@H]2CCCN2S(=O)(=O)c2cccc3cccnc23)c1C,49.5 µM,
COCCCNC(=O)c1ccc(Cn2c(=O)c3ccc(Br)cc3n(Cc3ccc(C)cc3)c2=O)cc1,39 µM,

# — PubChem BioAssay AID504818 (Southern Research Specialized Biocontainment Screening …, 2011)
